Laboratory results as given in article PMC3496166 (Scientific Reports, 2012).
Where two headings read alike, the source gives them in different places.

Columns and labels:
[1] = target: EF-G (Escherichia coli, UniProt P0A6M8); experiment: isothermal titration calorimetry; format: binding
In short: (§1)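 Assay used 6His-tagged E. coli protein, purified with an added Ni-NTA step. ITC ran at 5 or 25°C in pH 7.5 phosphate buffer (5 mM K2HPO4, 95 mM KCl, 5 mM MgCl2, 1 mM DTT, 10% glycerol). G nucleotide or 27-nt SRL RNA (50–500 μM in syringe) was titrated into protein (5–40 μM in cell), some runs with 500 μM nucleotide or 200 μM SRL added. Dilution heat subtracted; one-site nonlinear fit.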

[2] = target: IF2 (Escherichia coli, UniProt P0A705); experiment: isothermal titration calorimetry; format: binding
Sequence of IF2 (Escherichia coli, UniProt P0A705) (P0A705 whole entry): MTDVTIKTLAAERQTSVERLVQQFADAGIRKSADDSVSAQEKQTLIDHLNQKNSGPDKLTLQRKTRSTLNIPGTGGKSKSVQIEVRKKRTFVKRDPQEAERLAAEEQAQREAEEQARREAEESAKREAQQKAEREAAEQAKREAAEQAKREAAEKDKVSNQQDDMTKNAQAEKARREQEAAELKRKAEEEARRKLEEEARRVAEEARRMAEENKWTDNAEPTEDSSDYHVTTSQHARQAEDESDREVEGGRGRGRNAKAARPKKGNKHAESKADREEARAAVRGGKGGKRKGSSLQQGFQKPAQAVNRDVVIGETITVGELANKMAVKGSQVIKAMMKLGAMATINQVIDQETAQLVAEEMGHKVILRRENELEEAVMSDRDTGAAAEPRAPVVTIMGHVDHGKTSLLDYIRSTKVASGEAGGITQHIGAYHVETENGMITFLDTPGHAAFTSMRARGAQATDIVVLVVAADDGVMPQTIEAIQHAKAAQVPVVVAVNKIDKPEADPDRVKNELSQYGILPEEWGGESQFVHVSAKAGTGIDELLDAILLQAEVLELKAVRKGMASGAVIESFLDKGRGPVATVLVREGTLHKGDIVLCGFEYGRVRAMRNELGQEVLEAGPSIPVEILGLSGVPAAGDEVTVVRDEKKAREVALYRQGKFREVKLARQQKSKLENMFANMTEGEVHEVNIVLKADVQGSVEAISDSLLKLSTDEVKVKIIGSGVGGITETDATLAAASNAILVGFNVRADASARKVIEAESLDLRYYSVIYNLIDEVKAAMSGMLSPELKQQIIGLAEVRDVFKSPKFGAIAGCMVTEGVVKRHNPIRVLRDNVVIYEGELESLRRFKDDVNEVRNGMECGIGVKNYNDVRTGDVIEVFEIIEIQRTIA
In short: as §1

[3] = target: T1, EF-G (E. coli, UniProt P0A6M8 1-704); experiment: ITC
T1 sequence (P0A6M8 whole entry): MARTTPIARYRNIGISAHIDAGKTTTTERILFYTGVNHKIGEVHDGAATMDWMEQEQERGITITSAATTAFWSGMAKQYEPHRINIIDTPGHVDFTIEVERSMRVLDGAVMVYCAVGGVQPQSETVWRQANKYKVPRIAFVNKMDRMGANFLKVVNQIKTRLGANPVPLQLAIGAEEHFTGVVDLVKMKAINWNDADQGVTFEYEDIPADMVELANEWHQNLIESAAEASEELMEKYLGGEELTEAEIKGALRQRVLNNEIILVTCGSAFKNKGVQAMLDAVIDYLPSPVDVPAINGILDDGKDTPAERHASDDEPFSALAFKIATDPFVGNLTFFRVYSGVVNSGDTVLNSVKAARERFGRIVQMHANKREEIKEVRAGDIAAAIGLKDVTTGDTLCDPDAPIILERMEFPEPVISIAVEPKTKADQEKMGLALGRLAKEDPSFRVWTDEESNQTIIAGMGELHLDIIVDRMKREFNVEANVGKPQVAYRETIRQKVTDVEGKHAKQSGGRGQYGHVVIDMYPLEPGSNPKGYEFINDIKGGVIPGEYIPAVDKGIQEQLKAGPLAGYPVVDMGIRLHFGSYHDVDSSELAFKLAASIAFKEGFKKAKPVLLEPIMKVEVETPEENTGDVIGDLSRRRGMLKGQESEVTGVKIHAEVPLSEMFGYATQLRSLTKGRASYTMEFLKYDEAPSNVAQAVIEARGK

[4] = target: T2, IF2 (E. coli, UniProt P0A705 1-890); experiment: ITC
T2 sequence (P0A705 whole entry): as the sequence (P0A705 whole entry) above

[5] = target: T1, EF-G; experiment: ITC; remark: listed apart in the source
[6] = target: T2, IF2; experiment: ITC; remark: listed apart in the source
[7] = target: T1, EF-G; experiment: ITC; remark: listed apart in the source

Sequence of EF-G (Escherichia coli, UniProt P0A6M8) (P0A6M8 2-704): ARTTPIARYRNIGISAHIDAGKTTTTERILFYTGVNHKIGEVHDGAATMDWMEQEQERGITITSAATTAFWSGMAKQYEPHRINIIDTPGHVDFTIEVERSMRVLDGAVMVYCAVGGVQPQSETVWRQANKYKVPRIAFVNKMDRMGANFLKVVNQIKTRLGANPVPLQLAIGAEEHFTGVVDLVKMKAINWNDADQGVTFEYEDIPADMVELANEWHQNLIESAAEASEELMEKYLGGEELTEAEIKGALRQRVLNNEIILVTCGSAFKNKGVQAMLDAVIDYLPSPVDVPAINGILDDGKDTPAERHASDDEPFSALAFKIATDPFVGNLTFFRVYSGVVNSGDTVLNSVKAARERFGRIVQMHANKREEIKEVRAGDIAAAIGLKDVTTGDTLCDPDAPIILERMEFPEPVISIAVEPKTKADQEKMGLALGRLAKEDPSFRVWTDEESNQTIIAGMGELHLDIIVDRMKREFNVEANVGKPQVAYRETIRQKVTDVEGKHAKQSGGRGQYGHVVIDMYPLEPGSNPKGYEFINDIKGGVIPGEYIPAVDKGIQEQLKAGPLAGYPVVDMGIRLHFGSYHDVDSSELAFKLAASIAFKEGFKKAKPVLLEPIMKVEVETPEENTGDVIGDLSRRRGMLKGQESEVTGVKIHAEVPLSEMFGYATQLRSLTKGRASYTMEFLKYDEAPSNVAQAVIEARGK

Molecule	Kd [1] [nM]	Kd [2] [nM]	Kd [3] [nM]	Kd [4] [nM]	Kd [5] [nM]	Kd [6] [nM]	Kd [7] [nM]
Nc1nc2c(ncn2[C@@H]2O[C@H](COP(=O)(O)OP(=O)(O)O)[C@@H](O)[C@H]2O)c(=O)[nH]1 [GDP]	1800	1600	–	–	–	–	–
Nc1nc2c(ncn2[C@@H]2O[C@H](COP(=O)(O)OP(=O)(O)OP(=O)(O)O)[C@@H](O)[C@H]2O)c(=O)[nH]1 [GTP]	2700	6700	–	–	–	–	–
GGGCUCCUAGUACGAGAGGACCGGAGU (structured_RNA) [SRL RNA wt (27 nt)]	–	–	5900	670	4200	1000	3700
